KCNQ1 inh: human KCNQ1 channel inhibition. CHO-K1 KCNQ1, FluxOR thallium flux fluorescence; stronger effect = higher value. actives 1.3% (n = 310,000). B-score at 10 µM. AID 2642. P51787;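 active means compounds whose thallium flux B-score, printed positive for inhibition, exceeds three library SD while starting fluorescence stays within three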;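 further: channel opened by potassium depolarization with thallium stimulus after 20 min compound exposure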
Target sequence (P51787 whole entry, looked up): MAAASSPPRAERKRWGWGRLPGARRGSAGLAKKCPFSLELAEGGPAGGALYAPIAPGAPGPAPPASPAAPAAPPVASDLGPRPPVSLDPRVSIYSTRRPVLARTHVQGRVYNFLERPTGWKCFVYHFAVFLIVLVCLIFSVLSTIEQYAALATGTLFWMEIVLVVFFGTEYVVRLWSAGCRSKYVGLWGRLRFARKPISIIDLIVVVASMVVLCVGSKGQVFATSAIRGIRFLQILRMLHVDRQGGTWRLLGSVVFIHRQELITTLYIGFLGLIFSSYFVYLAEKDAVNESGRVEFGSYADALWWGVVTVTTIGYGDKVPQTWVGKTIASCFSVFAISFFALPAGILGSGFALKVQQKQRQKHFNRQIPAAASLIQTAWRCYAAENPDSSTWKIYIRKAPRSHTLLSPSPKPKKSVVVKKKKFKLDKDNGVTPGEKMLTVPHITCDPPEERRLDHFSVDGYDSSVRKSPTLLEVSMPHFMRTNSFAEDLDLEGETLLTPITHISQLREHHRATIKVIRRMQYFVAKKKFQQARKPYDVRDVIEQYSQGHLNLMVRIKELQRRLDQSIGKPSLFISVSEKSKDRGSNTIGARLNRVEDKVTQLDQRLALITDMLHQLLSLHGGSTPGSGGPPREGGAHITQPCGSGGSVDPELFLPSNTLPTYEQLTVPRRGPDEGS
KCNK9 inh: blocks the human KCNK9 two-pore domain potassium channel; Q9NPC2; HEK293 KCNK9, FluxOR thallium flux fluorescence; stronger effect = lower value; B-score at 10 µM; actives 1.2% (n = 310,000);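 active means ratio B-score over 3 SD below the library mean, with starting fluorescence within 5 SD of its mean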;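 further: negative B-score means less thallium flux so channel inhibition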
KCNK3 inh: human KCNK3 channel inhibition, primary screen; O14649; CHO-KCNK3 thallium flux, FluxOR fluorescence; stronger effect = lower value; B-score at 10 µM; actives 0.84% (n = 340,000); AID 602410;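 active means B-score under library mean minus 4 SD, starting fluorescence ratio at most library mean plus 5 SD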;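 further: more negative B-score means stronger inhibition of thallium flux through KCNK3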
hERG protect: shields human hERG channel from block by proarrhythmic agents; Q12809; CHO-hERG, FluxOR thallium flux, dofetilide IC70 present; activation (rescue from dofetilide block), less the hit threshold, % at 10 µM; actives 0.51% (n = 310,000);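 active means activation above the mean of controls blocked by dofetilide plus 5 SD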;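 further: thallium influx through hERG after potassium depolarization seen as dye fluorescence rise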
KCNQ1 pot: potentiates or activates the human KCNQ1 potassium channel. AID 2648. P51787. B-score at 10 µM. actives 0.35% (n = 310,000). CHO-K1 KCNQ1, thallium flux FluxOR fluorescence; stronger effect = higher value;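 active means fluorescence ratio B-score, a plate-corrected score, at least three library SD, with initial intensity B-score within 5 SD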
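Doses: Single concentration per compound, DMSO matched to controls | Test system: KCNQ1-transfected CHO-K1 cells | Timing: 90 min dye loading and 20 min compound exposure, both at room temperature | Measured by: Kinetic FluxOR thallium fluorescence, 10-s 1-Hz baseline, 110-s post-stimulus read | Medium: Assay buffer with matched DMSO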
KCNK9 inh conf: confirmation of human KCNK9 potassium channel inhibitors. HEK293 KCNK9 cells, FluxOR thallium flux fluorescence. shares compounds with KCNK9 inh. inhibition, % at 10 µM. actives 43% (n = 4,900);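 active means thallium signal inhibited by more than 5 SD of the compound-free buffer control wells, on both duplicate plates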
Kir2-1 spec: selectivity of KCNK9 modulators against mouse Kir2.1; shares compounds with KCNK9 inh; Kir2.1 cells, FluxOR thallium flux fluorescence; inhibition, % at 10 µM; actives 4% (n = 4,900);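 active means thallium signal drop more than 5 SD beyond the mean of the no-compound control wells, seen in both duplicate plates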;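 further: signal is fluorescence rise after thallium addition divided by baseline fluorescence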
HEK293 Tl ctr: second check of KCNK9 modulator effects in non-induced HEK293 cells. actives 40% (n = 4,900). shares compounds with KCNK9 inh. inhibition, % at 10 µM. FluxOR thallium flux;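 active means thallium signal drop beyond 5 SD of the untreated control mean, on both duplicate plates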
KCNK3 inh conf: confirmation of human KCNK3 two-pore domain potassium channel inhibitors | shares compounds with KCNK3 inh | CHO-KCNK3 thallium flux, FluxOR fluorescence; 0% buffer, 100% carvedilol maximal block | ratio percent of control, % at 10 µM | actives 99% (n = 2,400) | AID 651638;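 active means ratio percent of control, averaged over triplicates, above buffer control mean plus 5 SD, cut at about 64% in these data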;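 further: ratio is the fluorescence rise from min to max over baseline after thallium stimulus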
KCNK3 noninduced: KCNK3 inhibitor counter-screen hit in non-induced cells; shares compounds with KCNK3 inh; non-induced KCNK3 parental cells, FluxOR thallium flux; stronger effect = lower value; thallium flux ratio (lower = more inhibition) at 10 µM; actives 40% (n = 2,400); AID 651747;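 active means thallium flux ratio, averaged over three wells, more than 5 SD below the buffer control mean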;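 further: host cells are CHO cells without KCNK3 induction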
A number is an active result. In the library only some 3.1% were active in any assay of this set; here they are far more common.

For O=C(Cc1cccs1)Nc1cccc(-c2nnc(-c3ccco3)o2)c1 the results were KCNQ1 inh inactive, KCNK9 inh -9.3, KCNK3 inh -10, hERG protect inactive, KCNQ1 pot inactive, KCNK9 inh conf inactive, Kir2-1 spec inactive, HEK293 Tl ctr 26%, KCNK3 inh conf 115 and KCNK3 noninduced inactive.
Screening COc1ccc(CN(C(=O)/C=C/c2ccccc2Cl)C2CCS(=O)(=O)C2)cc1 (centres undefined) returned KCNQ1 inh inactive, KCNK9 inh -14, KCNK3 inh -11, hERG protect inactive, KCNQ1 pot inactive, KCNK9 inh conf 49%, Kir2-1 spec inactive, HEK293 Tl ctr 32%, KCNK3 inh conf 103 and KCNK3 noninduced 0.15.
For Cc1ccc(NC(=O)CN2CCN(C(=O)c3ccco3)CC2)cc1S(=O)(=O)N(C)C the results were KCNK3 inh inactive.
Cc1cc(C)cc(C(=O)Nc2ccc(NC(=O)c3cccs3)cc2)c1 was read as KCNQ1 inh inactive, KCNK9 inh inactive, KCNK3 inh inactive, hERG protect inactive and KCNQ1 pot inactive.
C=CCOc1cccc(C(=O)N2CCCC(Nc3ccc4c(c3)OCCO4)C2)c1 (centres undefined) was read as KCNQ1 inh inactive, KCNK9 inh inactive, KCNK3 inh inactive, hERG protect inactive, KCNQ1 pot inactive, KCNK9 inh conf inactive, Kir2-1 spec inactive and HEK293 Tl ctr inactive.
For COC(=O)c1ccc(COc2ccccc2/C=C(\C#N)C(=O)Nc2ccccc2C)cc1 the results were KCNQ1 inh inactive, KCNK9 inh inactive, KCNK3 inh inactive, hERG protect inactive and KCNQ1 pot inactive.
For CCOC(=O)c1ccc2c(c1)nc(COc1ccc3ccccc3c1)n2CC the results were KCNQ1 inh inactive, KCNK9 inh -13, KCNK3 inh -10, hERG protect inactive, KCNQ1 pot inactive, KCNK9 inh conf 59%, Kir2-1 spec inactive, HEK293 Tl ctr 44%, KCNK3 inh conf 125 and KCNK3 noninduced 0.13.
`O=C(NCCc1cn2ccccc2n1)c1ccccc1F` gave KCNQ1 inh inactive, KCNK9 inh inactive, KCNK3 inh inactive, hERG protect inactive and KCNQ1 pot inactive.
For CCOc1cc(N2CCOCC2)c(OCC)cc1NC(=O)c1nn(CC)c(=O)c2ccccc12 the results were KCNK3 inh inactive.
For CCCCc1nnc(NC(=O)c2oc3ccccc3c2C)s1 the results were KCNQ1 inh inactive, KCNK9 inh inactive, KCNK3 inh inactive, hERG protect inactive and KCNQ1 pot inactive.
Screening CC(C)N(Cc1nc(-c2ccc(Cl)cc2)no1)C(=O)C(c1ccccc1)c1ccccc1 returned KCNQ1 inh inactive, KCNK9 inh -10, KCNK3 inh -9.9, hERG protect inactive, KCNQ1 pot inactive, KCNK9 inh conf 55%, Kir2-1 spec inactive, HEK293 Tl ctr 40%, KCNK3 inh conf 129 and KCNK3 noninduced 0.13.
For O=C(Nc1ccc(Cl)c(S(=O)(=O)N2CCOCC2)c1)c1cc(-c2ccccn2)nc2ccccc12 the results were KCNQ1 inh inactive, KCNK9 inh -9.5, KCNK3 inh -8.8, hERG protect inactive, KCNQ1 pot inactive, KCNK9 inh conf inactive, Kir2-1 spec inactive, HEK293 Tl ctr inactive, KCNK3 inh conf 123 and KCNK3 noninduced inactive.
`CC(Sc1nnc(Cc2ccccc2)n1C)C(=O)NC1CC1` (centres undefined) gave KCNK3 inh inactive.
For CCc1cc2cccc(C)c2nc1SCC(=O)NC1CCCC1 the results were KCNQ1 inh inactive, KCNK9 inh -9.04, KCNK3 inh -11.4, hERG protect inactive, KCNQ1 pot inactive, KCNK9 inh conf 52.5%, Kir2-1 spec inactive, HEK293 Tl ctr 26.5%, KCNK3 inh conf 104.0 and KCNK3 noninduced inactive.
`O=C(Cc1cccc(C(F)(F)F)c1)NCc1cccnc1` gave KCNQ1 inh inactive, KCNK9 inh inactive, KCNK3 inh inactive, hERG protect inactive and KCNQ1 pot inactive.
Screening COc1ccc(S(N)(=O)=O)cc1C(=O)OCCCC(=O)c1ccccc1 returned KCNK3 inh inactive.
Screening Cc1cccc(NC(=S)N/N=C/c2cccn2Cc2ccc(F)cc2)c1 returned KCNQ1 inh inactive, KCNK9 inh -14, KCNK3 inh -9.3, hERG protect inactive, KCNQ1 pot inactive, KCNK9 inh conf 60%, Kir2-1 spec inactive, HEK293 Tl ctr inactive, KCNK3 inh conf 63 and KCNK3 noninduced inactive.
For CCC(Oc1ccccc1)C(=O)Nc1ccccc1N1CCCC1 (centres undefined) the results were KCNQ1 inh inactive, KCNK9 inh -11.5, KCNK3 inh -12.7, hERG protect inactive, KCNQ1 pot inactive, KCNK9 inh conf 59.0%, Kir2-1 spec 45.0%, HEK293 Tl ctr 74.0%, KCNK3 inh conf 111.0 and KCNK3 noninduced inactive.
Screening CCCCNC(=O)c1onc(CSc2cccc3ccccc23)c1C(=O)O returned KCNQ1 inh inactive, KCNK9 inh inactive, KCNK3 inh inactive, hERG protect inactive, KCNQ1 pot inactive, KCNK9 inh conf inactive, Kir2-1 spec inactive and HEK293 Tl ctr inactive.
COc1ccc(C2CC(c3ccc4ccccc4c3)=NN2C(=O)CNC2CCCCC2)cc1 (centres undefined) was read as KCNQ1 inh inactive, KCNK9 inh -8.9, KCNK3 inh -10.6, hERG protect inactive, KCNQ1 pot inactive, KCNK9 inh conf 44.5%, Kir2-1 spec inactive, HEK293 Tl ctr 29.5%, KCNK3 inh conf 132.7 and KCNK3 noninduced inactive.
`CCOC(=O)c1nn(-c2cccc(OC)c2)c(-c2ccccc2)c1C(=O)c1ccccc1` gave KCNQ1 inh inactive, KCNK9 inh -10, KCNK3 inh -9.3, hERG protect inactive, KCNQ1 pot inactive, KCNK9 inh conf 50%, Kir2-1 spec inactive, HEK293 Tl ctr inactive, KCNK3 inh conf 113 and KCNK3 noninduced 0.14.
For O=C(CSCC(=O)N1CCCc2ccccc21)Nc1nc(-c2ccccc2)cs1 the results were KCNQ1 inh inactive, KCNK9 inh -17, KCNK3 inh -12, hERG protect inactive, KCNQ1 pot inactive, KCNK9 inh conf 23%, Kir2-1 spec inactive, HEK293 Tl ctr inactive, KCNK3 inh conf 119 and KCNK3 noninduced 0.14.
Screening CC1=NN(C(=O)CSCc2ccccc2)C(O)(c2ccc(Cl)cc2)C1 (centres undefined) returned KCNQ1 inh inactive, KCNK9 inh -13, KCNK3 inh -13, hERG protect inactive, KCNQ1 pot inactive, KCNK9 inh conf 62%, Kir2-1 spec inactive, HEK293 Tl ctr 34%, KCNK3 inh conf 98 and KCNK3 noninduced inactive.

Assay outcomes as filed in PubChem.
